Consider six compounds from PMC4482135 (Organometallics, 2015).

In data set [1] the test system is MCF7 human breast carcinoma cells. The data set can be described thus: In vitro growth inhibition. The format is cell-based. Conditions: read-out: IC50 values, MCF-7; 24 h drug exposure, 72 h recovery, SRB assay. In short, it runs like this: (§1)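 Cells seeded at 5000 per well and preincubated 48 h drug-free at 310 K. Media: RPMI-1640 (A2780), DMEM (A549, MCF7) or McCoy's 5A (HCT116), each with 10% FCS. Test compound stocks made in 5% DMSO with saline/medium 1:1, then serially diluted in medium. Exposure 24 h, PBS wash, then 72 h recovery. SRB absorbance read at 470 nm against untreated control. IC50 (50% growth inhibition) from duplicates of triplicates in two independent experiments.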

The subject of data set [2] is A549 human lung carcinoma cells. In words: In vitro growth inhibition. Conditions: read-out: IC50 values, A549; 24 h drug exposure, 72 h recovery, SRB assay. The format is cell-based. In a few lines: as §1
Data set [3] has as its system HCT116 human colon carcinoma cells. In words: In vitro growth inhibition. The format is cell-based. The settings on record: read-out: IC50 values, HCT-116; 24 h drug exposure, 72 h recovery, SRB assay. In short, it runs like this: as §1
The next data set has as its system 9-ethylguanine (9-EtG). In words: Binding to nucleobase 9-ethylguanine by 1H NMR. In a few lines:
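Test complex (ca. 500 μM) and 9-EtG (ca. 500 μM), about 1:1, in 26.7% MeOD-d4/73.3% D2O with 4 mM NaCl, so the complex is mainly the Ir–Cl form. Held at 310 K, pH* 7.4. 1H NMR (600 MHz) recorded 15 min and 24 h after nucleobase addition. Adduct percentage taken from 1H NMR peak integrations.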

Another data set concerns 9-methyladenine (9-MeA). In words: Binding to nucleobase 9-methyladenine by 1H NMR. Conditions: co-incubation with equimolar 9-EtG and 9-MeA, 310 K, pH* 7.4. In short, it runs like this: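 Competition run: test complex (ca. 500 μM) with equimolar 9-EtG and 9-MeA in 26.7% MeOD-d4/73.3% D2O at 310 K, pH* 7.4. 1H NMR (600 MHz) recorded 15 min and 24 h after nucleobase addition. Percentage bound to each nucleobase calculated from 1H NMR peak integrations.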

Data set [4] can be described thus: Relative hydrophobicity by RP-HPLC. The format is physicochemical. The settings on record: C18, H2O/MeCN with 50 mM NaCl; longer tR = more hydrophobic. In short, it runs like this:
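RP-HPLC on C18 column (150 × 4.6 mm, 5 μm). A = H2O with 50 mM NaCl; B = H2O/MeCN 1:1 with 50 mM NaCl. Gradient starts at 20% B, reaches 100% B at 15 min, holds to 40 min, returns to 20% B by 42 min; run 57 min. Flow 1 mL min–1, detection 254 nm. Samples ca. 100 μM in 10% MeOH/90% H2O with 50 mM NaCl. tR from duplicates of triplicate runs.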

A short description of data set [5]: Catalytic oxidation of NADH to NAD+ by UV-visible spectroscopy. The settings on record: complex 2.5 μM, NADH 69, 103, 146 μM, 310 K, pH 7.5. In short, it runs like this:
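Test complex fixed at 2.5 μM with NADH at 69, 103 or 146 μM, in 5 mM Na2HPO4/NaH2PO4 buffer pH 7.5 (0.5% MeOH/99.5% H2O), 310 K, 24 h. NADH loss followed by UV–vis at 339 nm (εNADH = 6220 cm–1 M–1). Rate constant k taken from first-order kinetic plots in [NADH].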

Data set [6] deals with A2780 ovarian carcinoma cells. In words: Cellular-iridium accumulation in A2780 cells by ICP-MS. The format is cell-based, human. The settings on record: for cellular-Ir accumulation: 24 h exposure at equipotent (IC50) concentrations, no recovery, ICP-MS. In short, it runs like this:
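A2780 cells, 1.5 × 10^6 per well, preincubated 24 h drug-free at 310 K in humidified 5% CO2. Then 24 h exposure to test complex. Cells trypsinised, counted and pelleted; pellets digested overnight in 73% HNO3 at 353 K, then diluted to 5% HNO3. 193Ir measured by ICP-MS (no-gas mode, duplicate readings, 0–100 ppb calibration). Triplicates in two independent experiments.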

The test system of data set [7] is A2780 human ovarian cancer cells. The data set can be described thus: Cellular-iridium distribution in A2780 cells. The format is cell-based. The settings on record: IC50 concentrations.
Data set [8] deals with A2780 human ovarian carcinoma cells. The data set can be described thus: In vitro growth inhibition. The format is cell-based. Conditions: read-out: IC50 values, A2780; 24 h drug exposure, 72 h recovery, SRB assay. In short, it runs like this:
as §1

For data set [9] the test system is unchanged. The settings on record: read-out: IC50 values, A2780; previously reported complexes; ref [4b]; cited from earlier work.

Several values for one entry are separate records, joined by “and”; a condition that tells them apart may be missing. Equal values may be shown once. Read-outs that look alike come from different tables or passages of the source.

For `Cc1c(C)c(C)[c-](C)c1C.Fc1ccc[c-]c1-c1ccccn1.[Cl-].[Ir+3]` [Complex 1, [(η^5-Cp*)Ir(2-(2′-fluorophenyl)pyridine)Cl]], the IC50 in data set [1] was 9.6 ± 0.4 µM; in [2], 10.36 ± 0.07 µM; in [3] it was 3.7 ± 0.3 µM.
On to `Cc1c(C)c(C)[c-](C)c1C.Fc1ccc(-c2[c-]cccc2)nc1.[Cl-].[Ir+3]` [Complex 4, [(η^5-Cp*)Ir(2-phenyl-5-fluoropyridine)Cl]], for which the “binding to 9-EtG in the presence of 4 mM NaCl” value with 9-ethylguanine (9-EtG) (4 mM NaCl (Ir-Cl species), after 15 min) is listed as 100%. Moreover, in the data set on 9-ethylguanine (9-EtG) (4 mM NaCl (Ir–Cl species), after 24 h, 310 K), the “binding to 9-EtG in the presence of 4 mM NaCl” value is 100%. In the data set on 9-methyladenine (9-MeA), the “binding to 9-MeA in the presence of 9-EtG (competitive binding)” value is recorded as 5–10%. Further, the “tR by RP-HPLC (relative hydrophobicity)” value in [4] is listed as 18.60 ± 0.02 min. The “average rate constant k, first-order with respect to [NADH]” value in data set [5] is listed as 4.03 × 10^–4 min^–1. The compound also displayed a cellular-Ir accumulation in data set [6] of 11.1 ± 0.1 ng Ir × 10^6 A2780 cells. In data set [7], the “iridium in cell membrane and particulate fractions” value turned out to be 17.9%; the “iridium in cytoskeletal fraction” value turned out to be 6.1%; the “iridium in cytosol fraction” value turned out to be 69.2%; the “iridium in nuclear fraction” value is 6.7%.
In the case of `Cc1c(C)c(C)[c-](C)c1C.Oc1c[c-]c(-c2ccccn2)cc1.[Cl-].[Ir+3]` [Complex 11, [(η^5-Cp*)Ir(2-(4′-hydroxyphenyl)pyridine)Cl]], the IC50 was 28.6 ± 0.9 µM in [1], 47.3 ± 0.1 µM in [8], 56.67 ± 0.04 µM in data set [2] and 29.3 ± 0.8 µM in data set [3]. Besides, the “tR by RP-HPLC (relative hydrophobicity)” value in data set [4] is 15.11 min and 15.1 min and 15.11 ± 0.03 min. In [6], the cellular-Ir accumulation was 1.58 ng Ir × 10^6 A2780 cells and 1.6 ng Ir × 10^6 A2780 cells and 1.6 ± 0.1 ng Ir × 10^6 A2780 cells.
On to `Cc1c(C)c(C)[c-](C)c1C.Oc1ccc(-c2[c-]cccc2)nc1.[Cl-].[Ir+3]` [Complex 12, [(η^5-Cp*)Ir(2-phenyl-5-hydroxypyridine)Cl]], for which the IC50 in data set [8] worked out at 13.3 ± 0.88 µM. Also, the “tR by RP-HPLC (relative hydrophobicity)” value in data set [4] was 17.8 min and 17.8 ± 0.2 min. For the same compound, the cellular-Ir accumulation in data set [6] is 10.2 ng Ir × 10^6 A2780 cells and 10.2 ± 0.2 ng Ir × 10^6 A2780 cells. The “fold cellular-iridium accumulation relative to isomer 11” value in [6] (A2780 cells, IC50 concentrations) is 6 times.
Take `Cc1c(-c2ccccc2)c(C)[c-](C)c1C.[Cl-].[Ir+3].[c-]1ccccc1-c1ccccn1` (stereo not shown) [Complex 17, [(η^5-Cp^xPh)Ir(2-phenylpyridine)Cl]]: the IC50 in [9] was 2.14 ± 0.5 µM.
Turning to `N.N.[Cl][Pt][Cl]` [cisplatin, reference compound], the IC50 is 7 ± 0.1 µM in data set [1], 1.2 ± 0.2 µM in [8], 3.5 ± 0.2 µM in data set [2] and 5.2 ± 0.3 µM in data set [3].
